Measured values as given in ChEMBL document CHEMBL4428066, “Small Molecule Reversible Inhibitors of Bruton's Tyrosine Kinase (BTK): Structure-Activity Relationships Leading to the Identification of 7-(2-Hydroxypropan-2-yl)-4-[2-methyl-3-(4-oxo-3,4-dihydroquinazolin-3-yl)phenyl]-9H-carbazole-1-carboxamide (BMS-935177)” (J Med Chem, 2016).
Values after ≈ are worked out from the molar mass of the structure shown. Active and inactive are the calls of the source. The calls are words filed in the database; no cut-off is given here.

Tests used:
[1] = target: Receptor tyrosine-protein kinase erbB-4 (Homo sapiens, UniProt Q15303); assay: Inhibition of partial length human HER4 expressed in bacterial system
Receptor tyrosine-protein kinase erbB-4, sequence (Q15303 whole entry): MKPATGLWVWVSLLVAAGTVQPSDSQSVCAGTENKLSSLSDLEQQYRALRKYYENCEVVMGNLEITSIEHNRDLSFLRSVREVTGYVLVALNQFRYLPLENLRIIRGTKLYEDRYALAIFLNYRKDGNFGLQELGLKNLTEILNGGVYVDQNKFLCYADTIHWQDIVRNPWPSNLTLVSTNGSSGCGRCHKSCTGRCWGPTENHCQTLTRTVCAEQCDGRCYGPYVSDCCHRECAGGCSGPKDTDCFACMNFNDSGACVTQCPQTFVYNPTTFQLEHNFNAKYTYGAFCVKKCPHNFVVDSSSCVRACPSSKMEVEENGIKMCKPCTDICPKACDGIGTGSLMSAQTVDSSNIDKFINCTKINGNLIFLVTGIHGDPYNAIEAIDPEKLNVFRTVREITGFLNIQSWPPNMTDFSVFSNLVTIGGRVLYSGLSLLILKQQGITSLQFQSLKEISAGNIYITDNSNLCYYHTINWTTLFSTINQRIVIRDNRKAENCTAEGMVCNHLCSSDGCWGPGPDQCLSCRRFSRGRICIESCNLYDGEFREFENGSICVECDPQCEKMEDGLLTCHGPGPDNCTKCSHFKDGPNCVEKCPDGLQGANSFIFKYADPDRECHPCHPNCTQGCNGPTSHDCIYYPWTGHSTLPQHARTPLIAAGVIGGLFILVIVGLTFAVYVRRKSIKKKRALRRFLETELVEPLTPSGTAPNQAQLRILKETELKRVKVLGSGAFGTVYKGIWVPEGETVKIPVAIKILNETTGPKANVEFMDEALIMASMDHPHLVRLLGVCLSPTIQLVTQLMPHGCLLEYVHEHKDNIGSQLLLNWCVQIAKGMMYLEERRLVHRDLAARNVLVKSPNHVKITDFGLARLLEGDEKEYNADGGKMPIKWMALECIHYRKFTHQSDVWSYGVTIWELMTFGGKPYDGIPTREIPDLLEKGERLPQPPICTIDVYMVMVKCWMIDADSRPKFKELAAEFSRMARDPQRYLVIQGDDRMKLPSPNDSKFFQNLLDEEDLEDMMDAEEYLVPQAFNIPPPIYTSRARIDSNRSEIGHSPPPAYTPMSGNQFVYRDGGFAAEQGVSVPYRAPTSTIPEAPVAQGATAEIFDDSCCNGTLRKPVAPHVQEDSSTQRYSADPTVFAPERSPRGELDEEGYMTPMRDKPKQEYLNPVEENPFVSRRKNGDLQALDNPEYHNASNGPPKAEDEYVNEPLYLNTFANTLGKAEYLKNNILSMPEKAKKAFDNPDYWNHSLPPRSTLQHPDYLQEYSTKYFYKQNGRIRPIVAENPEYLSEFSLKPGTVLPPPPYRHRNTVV

[2] = Solubility of the compound in fasted state simulated intestinal fluid; format: physicochemical
[3] = system: Mus musculus; assay: Antiarthritic activity in po dosed CIA DBA/1 mouse model assessed as reduction of disease severity after 21 days; format: functional, organism-based
[4] = AUC in Beagle dog plasma at 2 mg/kg, administered through oral gavage after 0.25 to 48 hrs by LC/MS/MS analysis; format: ADME, organism-based, Canis lupus familiaris; set-up: time 0.25-48 hr, dose 2 mg/kg, route oral
[5] = system: Mus musculus; assay: Antiarthritic activity in DBA/1 mouse model of collagen-induced arthritis inflammation assessed as presence of presence of recognizable small individual bones at foot and ankle at 20 mg/kg, po dosed daily beginning on day of primary immunization by microcomputed tomography imaging analysis; format: functional, organism-based
[6] = Half life in mouse plasma at 2 mg/kg, iv through bolus administration after 0.05 to 24 hrs by LC/MS/MS analysis; format: ADME, organism-based
[7] = AUC in mouse plasma at 5 mg/kg, administered through oral gavage after 0.25 to 24 hrs by LC/MS/MS analysis; format: ADME, organism-based; set-up: time 0.25-24 hr, dose 5 mg/kg, route oral
[8] = Oral bioavailability in Beagle dog at 2 mg/kg after 0.25 to 48 hrs by LC/MS/MS analysis; format: ADME, organism-based, Canis lupus familiaris; details: in vivo
[9] = Cmax in Sprague-Dawley rat plasma at 5 mg/kg, administered through oral gavage by LC/MS/MS analysis; format: ADME, organism-based; set-up: dose 5 mg/kg, route oral
[10] = Tmax in mouse plasma at 5 mg/kg, administered through oral gavage after 0.25 to 24 hrs by LC/MS/MS analysis; format: ADME, organism-based
[11] = Tmax in Sprague-Dawley rat plasma at 5 mg/kg, administered through oral gavage by LC/MS/MS analysis; format: ADME, organism-based
[12] = Solubility of the compound in fed state simulated intestinal fluid; format: physicochemical
[13] = target: Tyrosine-protein kinase Blk (Homo sapiens, UniProt P51451); assay: Inhibition of BLK (unknown origin) expressed in bacterial system
Tyrosine-protein kinase Blk, sequence (P51451 whole entry): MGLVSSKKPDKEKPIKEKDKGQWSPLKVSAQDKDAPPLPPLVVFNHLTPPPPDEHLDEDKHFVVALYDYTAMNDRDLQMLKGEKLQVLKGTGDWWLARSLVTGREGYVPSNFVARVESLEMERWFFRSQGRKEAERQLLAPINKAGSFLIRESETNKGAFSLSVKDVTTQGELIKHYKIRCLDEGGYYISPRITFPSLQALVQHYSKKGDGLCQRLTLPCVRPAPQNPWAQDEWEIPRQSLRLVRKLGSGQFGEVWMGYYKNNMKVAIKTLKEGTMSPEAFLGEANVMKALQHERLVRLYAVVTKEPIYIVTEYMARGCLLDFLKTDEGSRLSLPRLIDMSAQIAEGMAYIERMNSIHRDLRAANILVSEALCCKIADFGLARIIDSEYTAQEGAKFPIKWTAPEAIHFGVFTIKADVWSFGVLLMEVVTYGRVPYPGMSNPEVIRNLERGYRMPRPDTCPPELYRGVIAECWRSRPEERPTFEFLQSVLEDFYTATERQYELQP

[14] = Permeability of the compound at pH 7.4 by PAMPA; format: ADME; details: read-out: permeability
[15] = system: Mus musculus; assay: Antiarthritic activity in DBA/1 mouse model of collagen-induced arthritis inflammation assessed reduction in incidence of clinically evident disease dosed daily and orally beginning on day of primary immunization; format: functional, organism-based
[16] = target: Tyrosine-protein kinase BTK (Mus musculus, UniProt P35991); assay: Inhibition of BTK in mouse whole blood assessed as suppression of BCR/anti-IgM stimulated CD69 surface expression on B cells after 18 hrs by FACS analysis; format: tissue-based
In short: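 Mouse whole blood stimulated through the BCR; CD69 on the B-cell surface read by FACS with gating on B cells. IC50 reported as mean ± standard deviation of three determinations.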

[17] = system: Mus musculus; assay: Antiarthritic activity in DBA/1 mouse model of collagen-induced arthritis inflammation assessed as protection against woven porous bones dosed daily and orally beginning on day of primary immunization by microcomputed tomography imaging analysis; format: functional, organism-based
[18] = Volume of distribution in steady state in mouse at 2 mg/kg, iv through bolus administration after 0.05 to 24 hrs by LC/MS/MS analysis; format: ADME, organism-based; details: in vivo, read-out: Vdss
[19] = target: High affinity nerve growth factor receptor (Homo sapiens, UniProt P04629); assay: Inhibition of partial length human TRKA expressed in mammalian system
High affinity nerve growth factor receptor, sequence (P04629 whole entry): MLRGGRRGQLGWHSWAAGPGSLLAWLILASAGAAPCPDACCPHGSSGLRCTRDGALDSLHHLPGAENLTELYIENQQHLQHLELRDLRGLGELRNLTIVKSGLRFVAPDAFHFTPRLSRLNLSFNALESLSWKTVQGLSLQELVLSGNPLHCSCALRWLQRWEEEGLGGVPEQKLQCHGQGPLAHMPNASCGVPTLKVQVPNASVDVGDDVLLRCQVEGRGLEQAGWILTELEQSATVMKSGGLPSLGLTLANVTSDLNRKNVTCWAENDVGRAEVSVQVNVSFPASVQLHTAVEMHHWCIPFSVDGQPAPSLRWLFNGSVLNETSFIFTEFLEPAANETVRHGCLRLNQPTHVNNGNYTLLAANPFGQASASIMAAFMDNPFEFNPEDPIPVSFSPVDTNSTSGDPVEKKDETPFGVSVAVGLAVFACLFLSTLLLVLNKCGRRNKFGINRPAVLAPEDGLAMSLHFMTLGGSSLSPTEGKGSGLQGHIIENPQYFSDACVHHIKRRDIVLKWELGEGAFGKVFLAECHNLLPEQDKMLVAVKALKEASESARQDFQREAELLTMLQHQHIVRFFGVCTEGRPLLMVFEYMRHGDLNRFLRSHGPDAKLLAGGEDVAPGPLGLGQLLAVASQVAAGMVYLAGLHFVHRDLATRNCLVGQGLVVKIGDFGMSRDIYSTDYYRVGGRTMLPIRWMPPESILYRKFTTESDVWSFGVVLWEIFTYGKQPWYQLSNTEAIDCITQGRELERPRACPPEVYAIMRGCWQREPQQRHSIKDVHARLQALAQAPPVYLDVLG

[20] = target: Cytoplasmic tyrosine-protein kinase BMX (Homo sapiens, UniProt P51813); assay: Inhibition of full length human BMX expressed in bacterial system
Cytoplasmic tyrosine-protein kinase BMX, sequence (P51813 whole entry): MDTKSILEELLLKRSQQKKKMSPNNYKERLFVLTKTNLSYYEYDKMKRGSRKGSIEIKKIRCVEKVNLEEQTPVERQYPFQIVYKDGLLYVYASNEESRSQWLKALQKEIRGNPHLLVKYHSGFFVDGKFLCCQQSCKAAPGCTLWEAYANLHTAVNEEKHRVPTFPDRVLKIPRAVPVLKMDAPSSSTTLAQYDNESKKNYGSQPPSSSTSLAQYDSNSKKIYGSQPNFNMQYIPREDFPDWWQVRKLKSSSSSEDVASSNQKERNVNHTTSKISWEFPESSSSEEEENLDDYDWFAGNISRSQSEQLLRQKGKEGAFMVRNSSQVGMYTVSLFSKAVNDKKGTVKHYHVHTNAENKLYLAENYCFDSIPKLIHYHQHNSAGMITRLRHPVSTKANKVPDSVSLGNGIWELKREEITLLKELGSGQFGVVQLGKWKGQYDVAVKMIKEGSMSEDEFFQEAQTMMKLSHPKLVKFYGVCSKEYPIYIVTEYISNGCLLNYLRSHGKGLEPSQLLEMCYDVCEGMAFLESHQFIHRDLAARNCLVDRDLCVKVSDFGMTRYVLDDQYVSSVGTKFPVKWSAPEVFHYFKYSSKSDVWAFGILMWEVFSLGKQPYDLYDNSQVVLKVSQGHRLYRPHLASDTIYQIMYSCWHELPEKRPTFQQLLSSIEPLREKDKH

[21] = target: Tyrosine-protein kinase Lck (Homo sapiens, UniProt P06239); assay: Inhibition of partial length human LCK expressed in bacterial system
Tyrosine-protein kinase Lck, sequence (P06239 whole entry): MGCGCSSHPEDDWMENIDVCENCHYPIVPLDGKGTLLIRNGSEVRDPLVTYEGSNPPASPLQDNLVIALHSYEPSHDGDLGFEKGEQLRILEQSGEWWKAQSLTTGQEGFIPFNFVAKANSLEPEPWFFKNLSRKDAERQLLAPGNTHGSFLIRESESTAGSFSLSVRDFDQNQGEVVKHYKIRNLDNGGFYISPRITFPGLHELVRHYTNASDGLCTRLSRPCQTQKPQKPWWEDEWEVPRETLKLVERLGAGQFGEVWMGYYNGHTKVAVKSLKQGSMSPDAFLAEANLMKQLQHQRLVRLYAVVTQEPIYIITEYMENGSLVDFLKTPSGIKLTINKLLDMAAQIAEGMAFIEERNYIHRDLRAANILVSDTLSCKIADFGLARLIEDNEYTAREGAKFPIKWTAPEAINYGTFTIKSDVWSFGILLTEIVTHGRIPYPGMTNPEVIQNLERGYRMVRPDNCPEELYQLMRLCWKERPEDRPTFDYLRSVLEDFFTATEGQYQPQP

[22] = system: Mus musculus; assay: Time required for plasma concentration to reach above in vitro BCR-stimulated CD69 expression IC50 in Balb/C mouse KLH antibody response model at 5 to 45 mg/kg, po qd for 14 days; format: ADME, organism-based; details: in vivo, 336 h
[23] = Oral bioavailability in mouse at 5 mg/kg after 0.25 to 24 hrs by LC/MS/MS analysis; format: ADME, organism-based; details: in vivo
[24] = target: Cytochrome P450 2D6 (Homo sapiens, UniProt P10635); assay: Inhibition of human liver microsomes CYP2D6 after 30 mins in presence of NADPH; format: ADME
[25] = Oral bioavailability in cynomolgus monkey at 2 mg/kg after 0.25 to 48 hrs by LC/MS/MS analysis; format: ADME, organism-based, Macaca fascicularis; details: in vivo
[26] = system: Mus musculus; assay: Antiarthritic activity in DBA/1 mouse model of collagen-induced arthritis inflammation assessed as inhibition of inflammation dosed daily and orally beginning on day of primary immunization by H and E staining based microscopy; format: functional, organism-based
[27] = Half life in Sprague-Dawley rat plasma at 2 mg/kg, iv through bolus administration by LC/MS/MS analysis; format: ADME, organism-based
[28] = system: Mus musculus; assay: Antiarthritic activity in DBA/1 mouse model of collagen-induced arthritis inflammation assessed as presence of smooth bone surface at 20 mg/kg, po dosed daily beginning on day of primary immunization by microcomputed tomography imaging analysis; format: functional, organism-based
[29] = Protein binding in human serum; format: ADME, cell-free; details: read-out: PB (converted)
[30] = system: Mus musculus; assay: Antiarthritic activity in DBA/1 mouse model of collagen-induced arthritis inflammation assessed reduction in disease severity at 20 to 30 mg/kg, po dosing daily starting on day of primary immunization; format: functional; set-up: scale not given: the % may be the effect or the level left
[31] = target: Cytochrome P450 2B6 (Homo sapiens, UniProt P20813); assay: Inhibition of human liver microsomes CYP2B6 after 30 mins in presence of NADPH; format: ADME
[32] = target: Tyrosine-protein kinase JAK2 (Homo sapiens, UniProt O60674); assay: Inhibition of partial length human JAK2 expressed in bacterial system
Tyrosine-protein kinase JAK2, sequence (O60674 whole entry): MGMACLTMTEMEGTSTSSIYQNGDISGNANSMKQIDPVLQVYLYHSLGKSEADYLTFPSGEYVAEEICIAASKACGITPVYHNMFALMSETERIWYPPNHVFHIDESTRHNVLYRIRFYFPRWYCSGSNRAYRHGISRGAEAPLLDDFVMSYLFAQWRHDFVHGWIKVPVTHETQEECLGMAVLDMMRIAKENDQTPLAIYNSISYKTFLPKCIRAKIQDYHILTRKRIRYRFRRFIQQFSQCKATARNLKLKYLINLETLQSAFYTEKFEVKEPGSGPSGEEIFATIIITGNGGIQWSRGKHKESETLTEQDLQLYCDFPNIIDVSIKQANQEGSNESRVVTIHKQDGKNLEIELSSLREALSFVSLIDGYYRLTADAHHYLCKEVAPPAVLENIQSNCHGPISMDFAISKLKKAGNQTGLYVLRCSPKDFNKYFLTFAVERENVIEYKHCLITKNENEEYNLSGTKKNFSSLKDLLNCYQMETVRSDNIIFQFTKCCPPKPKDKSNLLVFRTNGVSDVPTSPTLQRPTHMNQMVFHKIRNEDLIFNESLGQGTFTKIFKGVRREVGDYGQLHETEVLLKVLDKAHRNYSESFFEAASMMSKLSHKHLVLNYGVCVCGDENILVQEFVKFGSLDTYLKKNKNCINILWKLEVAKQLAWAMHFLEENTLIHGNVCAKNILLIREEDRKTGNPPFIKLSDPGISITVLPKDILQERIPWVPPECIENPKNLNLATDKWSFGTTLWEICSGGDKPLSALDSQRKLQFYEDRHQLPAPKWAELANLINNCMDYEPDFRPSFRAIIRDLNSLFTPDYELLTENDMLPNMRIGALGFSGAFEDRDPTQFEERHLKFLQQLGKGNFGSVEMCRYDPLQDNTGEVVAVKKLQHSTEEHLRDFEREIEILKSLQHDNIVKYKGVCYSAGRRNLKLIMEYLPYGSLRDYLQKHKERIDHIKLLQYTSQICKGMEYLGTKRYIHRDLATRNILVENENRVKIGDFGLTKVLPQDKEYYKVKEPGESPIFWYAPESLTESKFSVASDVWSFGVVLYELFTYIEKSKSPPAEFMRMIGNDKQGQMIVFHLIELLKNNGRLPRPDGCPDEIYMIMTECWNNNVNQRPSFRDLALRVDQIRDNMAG

[33] = Plasma clearance in Beagle dog at 2 mg/kg, iv through bolus administration after 0.167 to 48 hrs by LC/MS/MS analysis; format: ADME, organism-based, Canis lupus familiaris
[34] = Plasma clearance in Sprague-Dawley rat at 2 mg/kg, iv through bolus administration by LC/MS/MS analysis; format: ADME, organism-based
[35] = Cmax in cynomolgus monkey plasma at 2 mg/kg, administered through oral gavage after 0.25 to 48 hrs by LC/MS/MS analysis; format: ADME, organism-based, Macaca fascicularis; set-up: dose 2 mg/kg, route oral
[36] = target: Proto-oncogene tyrosine-protein kinase Src (Homo sapiens, UniProt P12931); assay: Inhibition of partial length human SRC expressed in bacterial system
[37] = system: Mus musculus; assay: Antiarthritic activity in DBA/1 mouse model of collagen-induced arthritis inflammation assessed as protection against bone mass loss dosed daily and orally beginning on day of primary immunization by microcomputed tomography imaging analysis; format: functional, organism-based
[38] = Half life in cynomolgus monkey plasma at 2 mg/kg, iv through bolus administration after 0.167 to 48 hrs by LC/MS/MS analysis; format: ADME, organism-based, Macaca fascicularis
[39] = AUC in cynomolgus monkey plasma at 2 mg/kg, administered through oral gavage after 0.25 to 48 hrs by LC/MS/MS analysis; format: ADME, organism-based, Macaca fascicularis; set-up: time upper 48 hr, dose 2 mg/kg, time lower 0.25 hr, route oral
[40] = system: Mus musculus; assay: Time required for plasma concentration to reach above in vitro BCR/IgM/IgG-stimulated CD69 expression mouse whole blood IC50 in DBA/1 mouse CIA model at 10 mg/kg administered daily through oral gavage starting on day of primary immunization; format: ADME, organism-based; details: in vivo
[41] = target: Cytochrome P450 2C9 (Homo sapiens, UniProt P11712); assay: Inhibition of human liver microsomes CYP2C9 after 30 mins in presence of NADPH; format: ADME

- IC50 [1]: 50 nM
- solubility [2]: 6 µg/mL (≈ 11.9 µM)
- AUC [4]: 14.2 µM·h
- half-life [6]: 4 h
- AUC [7]: 30.8 µM·h
- bioavailability [8]: 100%
- Cmax [9]: 2 µM
- Tmax [10]: 3 h
- Tmax [11]: 5 h
- solubility [12]: 60 µg/mL (≈ 119 µM)
- IC50 [13]: 20 nM
- Papp [14]: 102 ×10⁻⁶ cm/s
- IC50 [16]: 2060 nM
- Vd [18]: 1.7 L/kg
- IC50 [19]: 30 nM
- IC50 [20]: 24 nM
- IC50 [21]: 150 nM
- Time [22]: 5 h
- bioavailability [23]: 94%
- IC50 [24]: > 40000 nM
- bioavailability [25]: 100%
- half-life [27]: 5.1 h
- fraction unbound [29]: 0.006
- IC50 [31]: > 40000 nM
- IC50 [32]: 370 nM
- clearance [33]: 3.7 mL/min/kg
- clearance [34]: 6.4 mL/min/kg
- Cmax [35]: 4.8 µM
- IC50 [36]: 3190 nM
- half-life [38]: 10.6 h
- AUC [39]: 32 µM·h
- Time [40]: 12 h
- IC50 [41]: > 8000 nM
Structure (SMILES): Cc1c(-c2ccc(C(N)=O)c3[nH]c4cc(C(C)(C)O)ccc4c23)cccc1-n1cnc2ccccc2c1=O
- Activity [3]: Dose-dependent effect
- Activity [5]: Active
- Activity [15]: Dose-dependent effect
- Activity [17]: Dose-dependent effect
- Activity [26]: Active
- Activity [28]: Active
- Activity [30]: 85 - 90%
- Activity [37]: Dose-dependent effect
